Measured values from ChEMBL document CHEMBL4138091, “Quinazoline based α1-adrenoreceptor antagonists with potent antiproliferative activity in human prostate cancer cell lines” (Eur J Med Chem, 2017).
Active and inactive are the calls of the source. The rule behind the calls is not given here.

Columns and labels:
[1] = biological target: T1, Alpha-1B adrenergic receptor (Homo sapiens, UniProt P35368); assay: Displacement of [3H]prazosin from human alpha1B adrenoceptor expressed in CHO cell membranes after 30 mins
T1 sequence (P35368 whole entry): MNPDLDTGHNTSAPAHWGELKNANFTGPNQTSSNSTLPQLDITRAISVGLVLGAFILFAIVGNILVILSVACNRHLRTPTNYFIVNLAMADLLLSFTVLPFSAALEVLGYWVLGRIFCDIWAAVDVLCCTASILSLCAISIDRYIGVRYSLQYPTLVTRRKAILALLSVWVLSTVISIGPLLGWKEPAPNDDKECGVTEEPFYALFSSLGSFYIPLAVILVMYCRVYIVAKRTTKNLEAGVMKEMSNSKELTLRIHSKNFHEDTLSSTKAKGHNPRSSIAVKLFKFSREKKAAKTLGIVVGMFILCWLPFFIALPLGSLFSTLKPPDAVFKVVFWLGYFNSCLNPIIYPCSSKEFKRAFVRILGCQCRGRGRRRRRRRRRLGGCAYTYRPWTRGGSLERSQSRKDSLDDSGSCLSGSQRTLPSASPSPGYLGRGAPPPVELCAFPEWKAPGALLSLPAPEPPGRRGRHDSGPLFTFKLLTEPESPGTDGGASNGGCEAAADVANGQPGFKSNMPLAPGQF

[2] = tested on: PC-3; assay: Growth inhibition of human PC3 cells at 10 uM after 48 hrs by SRB assay relative to control; format: functional; settings: PC-3, 48 h, read-out: GI
Method in brief: (§1)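 NCI one-dose screen at 10 µM across 60 human tumour lines, 48 h exposure; growth given relative to no-drug control and to time-zero cell number, so 0–100 means inhibition and below 0 lethality; 100 means no inhibition.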

[3] = tested on: LNCaP; assay: Antiproliferative activity against human LNCAP cells after 120 hrs by MTT assay; format: functional, cell-based
Method in brief: (§2)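 DU-145, PC-3 and LNCaP cells grown in RPMI with 10% fetal calf serum, 37 °C, 5% CO₂; seeded at 5 × 10³ cells/well, exposed to 0.1–50 µM for 120 h. After PBS wash, MTT (5 mg/mL) in PBS 4 h, formazan dissolved in isopropanol, read at 570 nm. Viability as % of untreated; IC50 from at least three independent dose-response curves.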

[4] = biological target: T2, Alpha-1D adrenergic receptor (Homo sapiens, UniProt P25100); assay: Displacement of [3H]prazosin from human alpha1D adrenoceptor expressed in CHO cell membranes after 30 mins
T2 sequence (P25100 whole entry): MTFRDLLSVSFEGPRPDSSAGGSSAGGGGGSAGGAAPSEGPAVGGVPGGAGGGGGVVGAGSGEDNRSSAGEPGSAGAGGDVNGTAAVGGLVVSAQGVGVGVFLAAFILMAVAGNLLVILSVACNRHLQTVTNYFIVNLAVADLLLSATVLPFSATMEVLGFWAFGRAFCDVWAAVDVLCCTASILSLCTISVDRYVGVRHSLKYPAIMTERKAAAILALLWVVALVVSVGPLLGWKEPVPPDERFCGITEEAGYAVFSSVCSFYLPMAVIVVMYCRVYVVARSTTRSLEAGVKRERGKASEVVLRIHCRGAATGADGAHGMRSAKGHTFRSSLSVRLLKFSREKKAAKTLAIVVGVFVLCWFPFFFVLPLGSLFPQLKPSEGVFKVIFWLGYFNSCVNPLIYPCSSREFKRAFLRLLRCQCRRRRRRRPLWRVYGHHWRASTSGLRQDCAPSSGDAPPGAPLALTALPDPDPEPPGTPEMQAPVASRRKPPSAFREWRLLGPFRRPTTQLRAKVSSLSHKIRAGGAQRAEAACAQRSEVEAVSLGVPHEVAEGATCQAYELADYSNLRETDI

[5] = tested on: DU-145; assay: Antiproliferative activity against human DU145 cells after 120 hrs by MTT assay; format: functional, cell-based; settings: DU-145, 120 h; method in brief: as §2
[6] = tested on: DU-145; assay: Antiproliferative activity against human DU145 cells at 10 uM after 48 hrs by SRB assay relative to control; format: functional; method in brief: as §1
[7] = biological target: T3, Alpha-1A adrenergic receptor (Homo sapiens, UniProt P35348); assay: Displacement of [3H]prazosin from human alpha1A adrenoceptor expressed in CHO cell membranes after 30 mins
T3 sequence (P35348 whole entry): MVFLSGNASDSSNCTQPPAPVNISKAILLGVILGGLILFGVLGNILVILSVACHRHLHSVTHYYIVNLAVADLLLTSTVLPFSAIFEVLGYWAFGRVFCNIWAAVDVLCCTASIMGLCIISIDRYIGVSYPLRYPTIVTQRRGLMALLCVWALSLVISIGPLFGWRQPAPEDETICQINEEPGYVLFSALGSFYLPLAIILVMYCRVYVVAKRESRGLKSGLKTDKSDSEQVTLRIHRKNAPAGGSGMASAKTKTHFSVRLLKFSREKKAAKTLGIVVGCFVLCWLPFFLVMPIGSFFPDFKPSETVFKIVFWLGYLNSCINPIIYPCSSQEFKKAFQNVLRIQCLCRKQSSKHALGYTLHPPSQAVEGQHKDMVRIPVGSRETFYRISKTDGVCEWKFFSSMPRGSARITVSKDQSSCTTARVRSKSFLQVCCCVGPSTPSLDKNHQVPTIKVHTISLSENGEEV

[8] = tested on: PC-3; assay: Antiproliferative activity against human PC3 cells after 120 hrs by MTT assay; format: functional, cell-based; settings: PC-3, 120 h; method in brief: as §2
[9] = tested on: Panel NCI-60 (60 carcinoma cell lines); assay: Antiproliferative activity against human NCI60 cells at 10 uM after 48 hrs by SRB assay; format: functional, cell-based; method in brief: as §1
[10] = tested on: PC-3; assay: Antiproliferative activity against human PC3 cells at 0.1 to 50 uM after 120 hrs by MTT assay; format: functional, cell-based; method in brief: as §2
[11] = tested on: DU-145; assay: Antiproliferative activity against human DU145 cells at 0.1 to 50 uM after 120 hrs by MTT assay; format: functional, cell-based; method in brief: as §2
[12] = tested on: LNCaP; assay: Antioxidant activity in human LNCAP cells assessed as inhibition of t-BuOOH-induced ROS level at 1 to 10 uM after 30 mins by DCFH-DA dye-based spectrofluorometric analysis relative to control; format: functional
[13] = tested on: LNCaP; assay: Induction of necrosis in human LNCAP cells assessed as loss of plasma membrane integrity at 1 to 10 uM after 24 hrs by trypan blue staining-based Neubauer hemocytometric method; format: functional, cell-based
Method in brief: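 LNCaP cells seeded at 1 × 10⁶ cells/well, treated 1–10 µM for 24 h at 37 °C, 5% CO₂; scraped into PBS, mixed 1:1 with 0.5% trypan blue, counted on a Neubauer hemocytometer; percentage of stained cells from at least 3 separate counts.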

[14] = tested on: LNCaP; assay: Induction of apoptosis in human LNCAP cells assessed as increase in DNA fragmentation at 1 to 10 uM after 24 hrs by spectrophotometer relative to control; format: functional
Method in brief: (§3)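 LNCaP cells seeded at 1 × 10³ cells/well, treated 1–10 µM for 24 h at 37 °C, 5% CO₂; lysed 30 min, centrifuged, supernatant ELISA with biotin anti-histone and peroxidase anti-DNA antibodies on streptavidin plate, ABTS 20 min, read 405 nm. Fold increase = treated/untreated absorbance; mean ± SD, three independent experiments.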

[15] = tested on: LNCaP; assay: Antiproliferative activity against human LNCAP cells at 0.1 to 50 uM after 120 hrs by MTT assay; format: functional, cell-based; method in brief: as §2
[16] = tested on: LNCaP; assay: Prooxidant activity in human LNCAP cells assessed as increase in depletion of intercellular GSH level at 1 to 10 uM after 24 hrs by MCB dye-based spectrofluorometric analysis; format: functional, cell-based
Method in brief: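 LNCaP cells seeded at 2 × 10⁴ cells/well, treated 1–10 µM for 24 h at 37 °C, 5% CO₂; washed, 50 µM monochlorobimane in PBS 30 min at 37 °C, fluorescence read at excitation 360 nm, emission 465 nm; arbitrary fluorescence units; mean ± SD, three independent experiments.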

[17] = species: Homo sapiens; assay: Selectivity ratio of Ki for human alpha1D adrenoceptor to Ki for human alpha1B adrenoceptor
[18] = tested on: LNCaP; assay: Induction of apoptosis in human LNCAP cells assessed as increase in DNA fragmentation after 24 hrs by spectrophotometer; format: functional, cell-based; method in brief: as §3
[19] = species: Homo sapiens; assay: Selectivity ratio of Ki for human alpha1A adrenoceptor to Ki for human alpha1B adrenoceptor
[20] = tested on: LNCaP; assay: Induction of ROS generation in human LNCAP cells after 24 hrs by DCFH-DA dye-based spectrofluorometric analysis; format: functional, cell-based
Method in brief: (§4)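 LNCaP cells seeded at 2 × 10⁴ cells/well, exposed to compounds (1–10 µM) for 24 h; then loaded with 5 µM DCFH-DA in PBS, 37 °C, 5% CO₂, 30 min, washed, fluorescence read (excitation 485 nm). Antioxidant lines involve t-BuOOH challenge. Output as fold increase of intracellular ROS over untreated; mean ± SD, three independent experiments.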

[21] = tested on: LNCaP; assay: Induction of ROS generation in human LNCAP cells at 1 to 10 uM after 24 hrs by DCFH-DA dye-based spectrofluorometric analysis relative to control; format: functional; method in brief: as §4
[22] = tested on: LNCaP; assay: Antioxidant activity in human LNCAP cells assessed as inhibition of t-BuOOH-induced ROS level at 1 to 10 uM after 24 hrs by DCFH-DA dye-based spectrofluorometric analysis; format: functional, cell-based
[23] = Selectivity index, ratio of cytotoxic concentration for HGF cells to IC10 for human LNCAP cells; format: toxicity; settings: HGF cells and LNCAP cells, read-out: Selectivity Index
[24] = Selectivity index, ratio of cytotoxic concentration for HGF cells to IC50 for human LNCAP cells; format: toxicity; settings: HGF cells and LNCAP cells, read-out: Selectivity Index
[25] = tested on: LNCaP; assay: Antioxidant activity in human LNCAP cells assessed as inhibition of t-BuOOH-induced ROS level after 30 mins by DCFH-DA dye-based spectrofluorometric analysis; format: functional, cell-based
[26] = tested on: LNCaP; assay: Induction of apoptosis in human LNCAP cells assessed as increase in DNA fragmentation at 10 uM after 24 hrs by spectrophotometer relative to control; format: functional
Method in brief: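 LNCaP cells seeded at 1 × 10³ cells/well, exposed to compounds (1–10 µM range) for 24 h at 37 °C, 5% CO₂; lysed, supernatant run in Cell Death Detection ELISAplus (biotin anti-histone/peroxidase anti-DNA on streptavidin plate, ABTS substrate 20 min); absorbance 405 nm. DNA fragmentation given as fold increase, treated/untreated absorbance; mean SD of three independent experiments, t-test vs untreated.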

Ki [1] [nM] | Ki [4] [nM] | Ki [7] [nM] | Compound | Activity [9] | Activity [10] | Activity [11] | Activity [15] | other results
25.1 | 33.9 | 120 | COc1cc2nc(N3CCC[C@@H](NC4=CC(=O)c5ccccc5C4=O)C3)nc(N)c2cc1OC | Active | – | – | – | inhibition of growth at 10 µM [2]: 45.5%; IC50 [3]: 5780 nM; IC50 [5]: 17800 nM; Activity [6]: 54%; IC50 [8]: 18600 nM
46.8 | 295 | > 1000 | COc1cc2nc(N3CCC[C@@H](NC(=O)[C@H]4COc5ccccc5O4)C3)nc(N)c2cc1OC | – | – | – | – | –
55 | 28.2 | 191 | COc1cc2nc(N3CCC[C@H](N)C3)nc(N)c2cc1OC | inactive | inactive | inactive | inactive | inhibition [12]: inactive; Activity [13]: inactive; Activity [14]: inactive; Activity [16]: inactive
0.525 | 2.14 | 7.08 | COc1cc2nc(N3CCC[C@H](NC4=CC(=O)c5ccccc5C4=O)C3)nc(N)c2cc1OC | Active | – | – | – | Ratio Ki [17]: 4; inhibition of growth at 10 µM [2]: 77%; IC50 [3]: 6320 nM; inhibition (INH) [12]: 34%; Activity [18]: Dose-dependent effect; Ratio Ki [19]: 13; IC50 [5]: 18500 nM; Activity [6]: 54%; Activity [20]: Dose-dependent effect; Activity [13]: inactive; Activity [21]: 56%; inhibition [22]: inactive; fold change (FC) [14]: 9.9; selectivity ratio [23]: 9.1; selectivity ratio [24]: 4.7; IC50 [8]: 18200 nM; Activity [16]: Active; inhibition [25]: Dose-dependent effect
316 | > 1000 | > 1000 | COc1cc2nc(N3CCC[C@@H](NC(=O)[C@@H]4COc5ccccc5O4)C3)nc(N)c2cc1OC | – | – | – | – | –
– | – | – | COc1cc2nc(N3CCN(C(=O)C4COc5ccccc5O4)CC3)nc(N)c2cc1OC (centres undefined) [DOXAZOSIN] | – | – | – | – | IC50 [3]: 10500 nM; fold change (FC) [26]: 2.2; IC50 [5]: 30600 nM; Activity [13]: inactive; IC50 [8]: 12100 nM
0.282 | 0.331 | 0.631 | COc1cc2nc(N3CCC[C@H](NC(=O)c4ccco4)C3)nc(N)c2cc1OC | inactive | inactive | inactive | inactive | –
42.7 | 37.2 | 110 | COc1cc2nc(N3CCC[C@@H](NC(=O)c4ccco4)C3)nc(N)c2cc1OC | inactive | inactive | inactive | inactive | –
7.41 | 13.2 | 33.1 | COc1cc2nc(N3CCC[C@H](NC(=O)[C@@H]4COc5ccccc5O4)C3)nc(N)c2cc1OC | inactive | inactive | inactive | inactive | –
63.1 | 49 | 18.2 | COc1cc2nc(N3CCC[C@H](NC(=O)[C@H]4COc5ccccc5O4)C3)nc(N)c2cc1OC | inactive | inactive | inactive | inactive | –
178 | 102 | > 1000 | COc1cc2nc(N3CCC[C@@H](N)C3)nc(N)c2cc1OC | – | – | – | – | –
